According to ChEMBL document CHEMBL2390908, “Mapping the Vif-A3G interaction using peptide arrays: a basis for anti-HIV lead peptides” (Bioorg Med Chem, 2013):
Active and inactive are the calls of the source. No cut-off for these calls is given here.

Legend:
[1] = test system: Human immunodeficiency virus 1; test: Binding affinity to full length N-terminal His6-tagged HIV1 HXB2 Vif expressed in Escherichia coli MC-1061 after overnight incubation by chemiluminescence assay
In short: (§1)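 Immobilized peptide arrays blocked 4 h in 3.5% milk in 50 mM Tris-HCl pH 8, 150 mM NaCl, 1% Tween 20, then probed overnight at 4 °C with purified His-tagged protein in that buffer (full-length Vif 2 μM final; Vif CTD 7 μM final). Detection used anti-Vif mAb, HRP goat anti-mouse and chemiluminescence. Two experiments, duplicate arrays per slide.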

[2] = test system: Human immunodeficiency virus 1; test: Binding affinity to N-terminal His6-tagged HIV1 HXB2 Vif CTD (141 to 192 amino acids) expressed in Escherichia coli MC-1061 after overnight incubation by chemiluminescence assay; in short: as §1
H9 = test: Cytotoxicity against human H9 cells at 50 to 100 uM after 2 hrs; format: cell-based; conditions: h9, 2 h
293T = test: Binding affinity to HIV1 Vif expressed in human 293T cells assessed as inhibition of A3G degradation at 100 uM after 24 hrs by Western blot analysis; format: cell-based; conditions: Human immunodeficiency virus 1
In short: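 293T cells co-transfected by calcium phosphate with Myc/His6-tagged A3G and HVif vectors (empty pcDNA3.1 in place of Vif as control). Medium replaced 8 h post-transfection, peptides added at 100 μM for a further 24 h. Lysates immunoblotted with anti-Myc (A3G) and anti-Vif antibodies. A3G bands quantified densitometrically, with A3G intensity in the no-Vif control set to 100%.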

[3] = test system: Human immunodeficiency virus 1; test: Antiviral activity against HIV1 infected in human H9 cells assessed as inhibition of viral propagation at 50 to 100 uM incubated for 2 hrs prior to infection measured on day 7 to 9 by MAGI assay; format: functional, organism-based
In short: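 H9 cells, which express endogenous A3G, pretreated 2 h with peptides at 50 and 100 μM, then infected with wt HIV-1 HXBII at MOI 0.05. Media collected on days 5, 7 and 9 post-infection, and released-virus infectivity titered by MAGI assay.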

Row | Substance | Activity [1] | Activity [2] | Activity (H9) | inhibition (293T) | inhibition [3]
1 | H-AGAKISIMTYSEFKH-OH | Active | inactive |  |  | 
2 | H-DGPRATMKIMNYDEF-OH | Active | Active |  |  | 
3 | H-HQGCPFQPWDGLDEH-OH | Active | inactive |  |  | 
4 | H-LDVIPFWKLDLDQDY-OH | Active | Active | Non-toxic | Active | inactive
5 | H-MRFFHWFSKWRKLHR-OH | Active | Active |  |  | 
6 | H-NTVWLCYEVKTKGPS-OH | Active | Active |  |  | 
7 | H-QEMAKFISKNKHVSL-OH | Active | Active |  |  | 
8 | H-TFLAEDPKVTLTIFV-OH | Active | Active |  |  | 
9 | H-WVRGRHETYLCYEVE-OH | Active | Active | Non-toxic | Active | Active
10 | H-YSQRELFEPWNNLPK-OH | Active | Active |  |  | 
